Screening results: PubChem, The Scripps Research Institute Molecular Screening Center
M5 ag = CHRM5 agonism in calcium assay; AID 624037; hit rate 0.19% among 360,000; activation, % at 3 µM; CHO-K1 hM5 cells, Fluo-8 calcium fluorescence; 0% DMSO wells, 100% maximal acetylcholine response;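 active means activation above the run's mean over test compounds plus 3 SD, cut at about 23% in these data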;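 further: signal is peak over basal fluorescence ratio across the kinetic read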
Target sequence (P08912 whole entry, looked up): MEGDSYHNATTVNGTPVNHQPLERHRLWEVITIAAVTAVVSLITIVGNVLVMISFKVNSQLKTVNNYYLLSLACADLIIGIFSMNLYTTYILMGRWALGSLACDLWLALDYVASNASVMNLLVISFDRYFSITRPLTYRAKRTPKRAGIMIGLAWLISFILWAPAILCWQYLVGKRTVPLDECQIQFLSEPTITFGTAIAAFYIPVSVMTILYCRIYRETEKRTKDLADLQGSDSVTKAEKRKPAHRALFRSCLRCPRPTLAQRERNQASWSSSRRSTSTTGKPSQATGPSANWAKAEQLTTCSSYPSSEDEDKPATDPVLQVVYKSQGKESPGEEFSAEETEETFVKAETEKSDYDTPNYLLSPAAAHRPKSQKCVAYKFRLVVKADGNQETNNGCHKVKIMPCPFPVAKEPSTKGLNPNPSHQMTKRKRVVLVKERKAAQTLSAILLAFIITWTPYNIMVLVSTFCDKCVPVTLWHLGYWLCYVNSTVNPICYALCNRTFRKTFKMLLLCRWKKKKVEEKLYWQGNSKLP
CHRM5 PAM = CHRM5 positive allosteric modulation | AID 624038 | hit rate 0.3% among 360,000 | CHO-K1 hM5, Fluo-8 calcium, ACh EC20 PAM; 0% = ACh EC20, 100% = ACh EC100 | activation, % at 3 µM;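 active means activation above the run cutoff, the mean activation of all test compounds plus 3 SD, cut at about 18% in these data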
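System: CHO-K1 hM5 cells. Reagent: acetylcholine, EC20 level. Compound dosing: single dose, 3 µM nominal final test concentration. Timing: Post-acetylcholine fluorescence recording 140 s. Detection: Fluo-8 calcium fluorescence. Read-out: % activation, ACh-normalized. Benchmarks: ACh EC20 and EC100 wells. Repeats: singlicate, one well per test compound.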
M4 ag = agonists of human muscarinic M4 receptor (CHRM4) | P08173 | hit rate 0.14% among 360,000 | CHO-K1 hM4/Gqi5, Fluo-8 calcium fluorescence; vehicle 0%, full acetylcholine response 100% | AID 624127 | activation, % at 3 µM;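 active means activation above the run mean over all test wells plus 3 SD, cut at about 32% in these data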;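 further: peak over basal fluorescence ratio per well then scaled between controls; 0% = DMSO wells and 100% = acetylcholine at EC100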
CHRM5 antagonist = antagonists of human muscarinic M5 receptor (CHRM5); P08912; CHO-hM5 cells, Fluo-8 calcium fluorescence, ACh EC80; inhibition, % at 3 µM; hit rate 0.59% among 360,000; AID 624040;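 active means inhibition above a per-plate cutoff, the mean of that plate's test compounds plus 3 SD, cut at about 27% in these data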;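 further: 0% = acetylcholine EC80 with DMSO and 100% = DMSO without agonist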
M4 antag = blocks acetylcholine activation of human M4 receptor; hit rate 0.73% among 360,000; inhibition, % at 3 µM; AID 624125; P08173; CHO-hM4 cells, ACh EC80, Fluo-8 calcium fluorescence;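 active means inhibition above its plate's cutoff, the mean inhibition of sample wells plus 3 SD, cut at about 27% in these data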;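 further: 0% = acetylcholine EC80 with DMSO and 100% = DMSO without agonist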
M4 PAM = potentiates acetylcholine response at human M4 receptor; hit rate 0.4% among 360,000; P08173; activation, % at 3 µM; AID 624126; CHO-K1 hM4/Gqi5, Fluo-8 calcium fluorescence, ACh EC20; 0% = ACh EC20, 100% = maximal ACh;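 active means activation above its plate's cutoff, the mean activation of sample wells plus 3 SD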
The depositor's hits bear a star. Most compounds without a hit are left out; they make up all but 1.8% or so of the library.

SMILES	M5 ag	CHRM5 PAM	M4 ag	CHRM5 antagonist	M4 antag	M4 PAM
COc1ccccc1CN1CCC(CNS(=O)(=O)c2cc(-c3cc(C)no3)ccc2OC)CC1	-8	-5	1	2	32*	-23
CCN(CC)C1CCN(C(=O)c2cc(COc3cccc4cccnc34)on2)C1 (centres undefined)	-8	-4	1	9	38*	-25
OCC1(Cc2ccccc2)CCCN(Cc2ccc(-c3ccco3)cc2)C1 (centres undefined)	-8	-9	12	13	12	-26
CC(C)C(O)(C#CCN1CCCCC1)C(C)C	-8	-19	0	31*	1	-6
COc1cc(OC)cc(C(=O)Nc2cccc(N3CCCC3)c2)c1	2	2	1	-7	28*	-10
CCOC(=O)C1=NN(c2ccc(OC)cc2)C2C(=O)N(c3ccccc3OC)C(=O)C12 (centres undefined)	6	1	2	4	10	-11
O=C(c1cccc(Br)c1)N1CCN(c2cnn(-c3ccccc3)c(=O)c2Cl)CC1	-11	5	9	2	-14	35*
COc1cc(C)c(CN2CCC(n3nccc3NC(=O)C3CCOC3)CC2)cc1C (centres undefined)	-5	0	0	7	0	4
C[C@@H]1CCCCO[C@@H](CN(C)Cc2ccc(C(F)(F)F)cc2)[C@@H](C)CN([C@H](C)CO)C(=O)c2cc(N(C)C)ccc2O1	-2	0	-2	2	-11	3
CN1CCN(C(=O)/C=C/c2cn(-c3ccccc3)nc2-c2ccc3c(c2)OCCO3)CC1	2	19*	6	-5	-13	9
CN(c1ccccc1)S(=O)(=O)c1ccc(NC(=O)c2nc(S(C)(=O)=O)ncc2Cl)cc1	2	-12	21	31*	78*	-14
O=C(NCCS(=O)(=O)NCc1cccnc1)c1ccccc1	2	2	1	-4	3	4
O=C(/C=C/c1cn(-c2ccccc2)nc1-c1ccccc1)Nc1ccc(C(=O)O)cc1	-4	-22	0	10	71*	-39
COc1ccccc1CN1CCC(CNS(=O)(=O)c2cc(-c3onc(C)c3C)ccc2OC)CC1	-9	-14	2	15	42*	-23
COc1cc(/C=C(/NC(=O)c2ccccc2)C(=O)N2CCOCC2)c([N+](=O)[O-])cc1OC	-2	-6	1	29*	8	-1
On1ccccc1=S	3	-2	3	23	31*	0
CCOC(=O)/C=c1\s/c(=C(\C#N)C(N)=O)n(-c2ccccc2)c1=O	4	7	3	-3	-7	0
COC(=O)c1ccc2[nH]c(C)cc(=O)c2c1	-3	1	0	-2	55*	-18
CCOC(=O)C1=C(C)N(c2ccccc2)C(=O)NC1c1cccc([N+](=O)[O-])c1 (centres undefined)	-5	-18	1	39*	75*	-39
COc1ccc(C2CC(=O)c3cnn(-c4nc(C)cc(C)n4)c3C2)cc1OC (centres undefined)	7	44*	6	20	24	11
Cc1ccc(C(C)C)c(OCCn2ccnc2C)c1	-7	-17	5	57*	52*	-17
NC(=S)NNC(=O)c1cccc(Cl)c1	4	9	0	1	-15	2
Cn1cc(Cl)c(C(=O)Nc2nccs2)n1	-1	1	0	6	4	-1
O=C(NCCc1c[nH]c2ccccc12)OCCCCOC(=O)NCCc1c[nH]c2ccccc12	5	-24	20	10	32*	-10
O=C(Cc1ccc(NC2=NC3CS(=O)(=O)CC3S2)cc1)NCc1ccccc1Cl (centres undefined)	0	2	0	-7	-29	16*
O=C1OC(CC(=O)N(Cc2nnc(-c3ccc(Cl)cc3)o2)C2CC2)c2ccccc21 (centres undefined)	-1	-6	2	9	-5	1
O/C(=C\c1nc2ccccc2[nH]1)c1cccs1	1	3	3	4	-4	6
CCOC(=O)c1ccc(N(C(=O)c2cnccn2)C(C(=O)NC2CCCCC2)c2cn(C)nc2C)cc1 (centres undefined)	-1	3	0	-1	12	-3
COc1ccccc1OCC(=O)N1CCN(S(=O)(=O)c2ccc(Cl)cc2)CC1	-1	2	1	0	1	-1
